Test results taken from ChEMBL document CHEMBL3526133, “Identifying a selective substrate and inhibitor pair for the evaluation of CYP2J2 activity” (Drug Metab Dispos, 2012).
Where a name gives a salt, the structure may show the parent alone.

Key:
Cytochrome P450 1A2 = target: T1, Cytochrome P450 1A2 (Homo sapiens, UniProt P05177)
T1 sequence (P05177 whole entry): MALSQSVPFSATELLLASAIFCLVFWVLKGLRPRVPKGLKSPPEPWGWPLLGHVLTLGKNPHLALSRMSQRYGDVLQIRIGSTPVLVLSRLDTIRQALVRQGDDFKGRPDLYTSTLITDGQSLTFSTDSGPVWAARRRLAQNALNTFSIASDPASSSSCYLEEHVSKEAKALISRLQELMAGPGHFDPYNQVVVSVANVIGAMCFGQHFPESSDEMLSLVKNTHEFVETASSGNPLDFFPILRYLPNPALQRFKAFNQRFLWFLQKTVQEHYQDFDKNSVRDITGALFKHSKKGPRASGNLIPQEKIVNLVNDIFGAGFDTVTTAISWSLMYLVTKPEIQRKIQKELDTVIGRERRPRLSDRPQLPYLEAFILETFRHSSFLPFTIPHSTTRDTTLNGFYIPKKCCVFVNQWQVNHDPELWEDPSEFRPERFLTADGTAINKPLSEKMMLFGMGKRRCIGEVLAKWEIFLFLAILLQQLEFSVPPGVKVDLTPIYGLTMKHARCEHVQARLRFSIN

CYP2J2 [1] = target: T2, CYP2J2 (Homo sapiens, UniProt P51589); assay: in vitro
T2 sequence (P51589 whole entry): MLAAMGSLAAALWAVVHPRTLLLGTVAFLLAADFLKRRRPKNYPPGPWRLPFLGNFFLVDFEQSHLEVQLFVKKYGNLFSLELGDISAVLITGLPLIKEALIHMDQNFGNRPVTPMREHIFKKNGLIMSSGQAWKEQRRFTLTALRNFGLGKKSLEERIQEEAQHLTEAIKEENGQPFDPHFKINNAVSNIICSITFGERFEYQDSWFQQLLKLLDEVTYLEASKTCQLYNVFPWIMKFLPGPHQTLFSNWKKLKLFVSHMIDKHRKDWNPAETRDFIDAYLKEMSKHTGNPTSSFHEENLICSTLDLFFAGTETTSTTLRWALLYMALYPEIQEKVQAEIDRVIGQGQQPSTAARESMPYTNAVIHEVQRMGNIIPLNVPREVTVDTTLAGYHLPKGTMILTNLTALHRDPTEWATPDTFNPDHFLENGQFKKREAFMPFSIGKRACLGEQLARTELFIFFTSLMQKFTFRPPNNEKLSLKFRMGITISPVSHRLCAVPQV

CYP2J2 [2] = target: T2, CYP2J2; assay: in vitro; remark: listed apart in the source
Cytochrome P450 2C8 = target: T3, Cytochrome P450 2C8 (Homo sapiens, UniProt P10632)
T3 sequence (P10632 whole entry): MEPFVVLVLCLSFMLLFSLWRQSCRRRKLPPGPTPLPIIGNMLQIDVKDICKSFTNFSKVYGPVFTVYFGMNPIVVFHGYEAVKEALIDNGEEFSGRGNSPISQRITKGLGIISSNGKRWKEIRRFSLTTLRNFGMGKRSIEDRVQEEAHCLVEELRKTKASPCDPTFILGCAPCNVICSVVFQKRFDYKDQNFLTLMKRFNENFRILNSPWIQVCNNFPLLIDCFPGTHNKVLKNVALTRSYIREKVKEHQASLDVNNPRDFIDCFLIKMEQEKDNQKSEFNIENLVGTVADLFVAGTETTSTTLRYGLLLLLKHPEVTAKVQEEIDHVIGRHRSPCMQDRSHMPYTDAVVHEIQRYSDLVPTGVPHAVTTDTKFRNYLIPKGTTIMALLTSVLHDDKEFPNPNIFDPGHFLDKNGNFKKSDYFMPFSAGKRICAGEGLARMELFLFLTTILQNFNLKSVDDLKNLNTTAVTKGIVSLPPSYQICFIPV

Cytochrome P450 2D6 = Cytochrome P450 2D6 (Homo sapiens, UniProt P10635)
Cytochrome P450 2C9 = Cytochrome P450 2C9 (Homo sapiens, UniProt P11712)
Cytochrome P450 2C19 = Cytochrome P450 2C19 (Homo sapiens, UniProt P33261)
Cytochrome P450 2J2 [3] = target: T4, Cytochrome P450 2J2 (Homo sapiens, UniProt P51589); assay: Drug metabolism in human liver microsomes assessed as CYP2J2-mediated compound formation treated with amiodarone at 1 uM after 5 to 45 mins by LC-MS/MS analysis; format: ADME
T4 sequence (P51589 whole entry): T2 sequence (P51589 whole entry)

[4] = Retention time in potassium phosphate buffer treated with amiodarone hydrochloride at 30 uM by HPLC analysis; format: physicochemical
Cytochrome P450 2J2 [5] = target: T4, Cytochrome P450 2J2; assay: Drug metabolism assessed as recombinant CYP2J2 (unknown origin)-mediated compound formation treated with amiodarone at 1 uM after 5 to 45 mins by LC-MS/MS analysis; format: ADME; conditions: recombinant enzyme
Procedure, shortened: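 Preincubated, then started with NADPH-regenerating system (1 mM NADPH final). Aliquots taken at 0, 5, 10, 20, 30, 45 min and quenched in acetonitrile with internal standard. No-NADPH controls included. Products measured by LC-MS/MS.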

[6] = recombinant CYP2J2, probe astemizole (O-demethylation)
[7] = recombinant CYP2J2, probe terfenadine (hydroxylation)

Sequence of Cytochrome P450 2D6 (P10635 whole entry): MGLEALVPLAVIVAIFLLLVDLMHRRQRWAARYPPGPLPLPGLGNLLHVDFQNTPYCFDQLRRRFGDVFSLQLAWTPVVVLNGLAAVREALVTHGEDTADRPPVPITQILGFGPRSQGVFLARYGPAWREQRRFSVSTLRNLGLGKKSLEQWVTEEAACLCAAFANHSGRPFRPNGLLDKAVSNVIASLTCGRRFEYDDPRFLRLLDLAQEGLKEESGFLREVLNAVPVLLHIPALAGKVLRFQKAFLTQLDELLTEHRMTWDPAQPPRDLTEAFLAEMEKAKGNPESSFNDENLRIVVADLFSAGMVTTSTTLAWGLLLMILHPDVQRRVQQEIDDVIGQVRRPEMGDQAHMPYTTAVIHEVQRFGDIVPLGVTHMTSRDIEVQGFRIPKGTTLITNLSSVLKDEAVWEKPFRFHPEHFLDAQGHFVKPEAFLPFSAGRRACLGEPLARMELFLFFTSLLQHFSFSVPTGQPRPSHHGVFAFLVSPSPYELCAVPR
Sequence of Cytochrome P450 2C19 (P33261 whole entry): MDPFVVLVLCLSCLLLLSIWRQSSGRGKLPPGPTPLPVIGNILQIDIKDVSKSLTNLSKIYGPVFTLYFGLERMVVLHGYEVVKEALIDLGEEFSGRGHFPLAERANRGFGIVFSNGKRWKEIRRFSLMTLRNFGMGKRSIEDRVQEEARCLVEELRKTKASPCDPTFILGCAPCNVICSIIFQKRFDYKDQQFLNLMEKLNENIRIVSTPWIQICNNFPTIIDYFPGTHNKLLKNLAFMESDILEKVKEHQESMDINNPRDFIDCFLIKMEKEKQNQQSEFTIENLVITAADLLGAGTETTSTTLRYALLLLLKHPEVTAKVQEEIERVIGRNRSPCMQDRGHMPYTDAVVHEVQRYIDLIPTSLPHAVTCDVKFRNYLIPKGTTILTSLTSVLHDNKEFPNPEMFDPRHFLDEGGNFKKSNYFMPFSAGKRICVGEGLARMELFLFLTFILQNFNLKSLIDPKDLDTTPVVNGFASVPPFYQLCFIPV
Sequence of Cytochrome P450 2C9 (P11712 whole entry): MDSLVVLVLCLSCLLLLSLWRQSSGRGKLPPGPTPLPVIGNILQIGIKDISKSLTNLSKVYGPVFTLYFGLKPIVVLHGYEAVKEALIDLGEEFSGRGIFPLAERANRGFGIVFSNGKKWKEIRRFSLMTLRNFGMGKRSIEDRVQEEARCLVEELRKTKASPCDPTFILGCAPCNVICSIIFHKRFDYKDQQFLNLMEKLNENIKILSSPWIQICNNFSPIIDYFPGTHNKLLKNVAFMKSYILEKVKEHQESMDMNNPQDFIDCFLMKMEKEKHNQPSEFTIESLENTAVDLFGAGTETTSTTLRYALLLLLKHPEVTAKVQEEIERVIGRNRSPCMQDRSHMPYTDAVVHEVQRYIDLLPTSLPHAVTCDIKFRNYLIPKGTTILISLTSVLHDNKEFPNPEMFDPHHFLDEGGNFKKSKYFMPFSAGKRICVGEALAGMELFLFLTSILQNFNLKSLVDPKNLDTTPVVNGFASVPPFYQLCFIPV

| Compound | activity at 5 min, 30 µM (CYP2J2 [1]; [6]) [%] | activity at 5 min, 30 µM (CYP2J2 [2]; [7]) [%] | IC50 (Cytochrome P450 2C8) [µM] | further results |
| --- | --- | --- | --- | --- |
| COC(=O)C1=C(C)NC(C)=C(C(=O)OC(C)C)C1c1cccc2nonc12 (stereo not drawn) [ISRADIPINE] | 13.6 | 23.7 | – | IC50 (Cytochrome P450 1A2): 28.3 µM |
| C#C[C@]1(O)CC[C@H]2[C@@H]3CCC4=Cc5oncc5C[C@]4(C)[C@H]3CC[C@@]21C [DANAZOL] | 8 | 1.6 | 1.95 | IC50 (Cytochrome P450 1A2): > 30 µM |
| CSc1ccc2c(c1)N(CCC1CCCCN1C)c1ccccc1S2 (stereo not drawn) [THIORIDAZINE] | 12.9 | 51.7 | – | – |
| COCCCC/C(=N\OCCN)c1ccc(C(F)(F)F)cc1 [FLUVOXAMINE] | 54.4 | 48.7 | – | – |
| O=c1[nH]c2ccccc2n1C1CCN(CCCC(c2ccc(F)cc2)c2ccc(F)cc2)CC1 [PIMOZIDE] | 6.6 | 27.3 | > 30 | IC50 (Cytochrome P450 1A2): > 30 µM |
| CCCC1O[C@@H]2C[C@H]3[C@@H]4CCC5=CC(=O)C=C[C@]5(C)[C@H]4[C@@H](O)C[C@]3(C)[C@]2(C(=O)CO)O1 (stereo partly drawn) [BUDESONIDE] | – | 50.8 | – | – |
| CCOC(=O)N1CCC(=C2c3ccc(Cl)cc3CCc3cccnc32)CC1 [LORATADINE] | – | – | 2.95 | activity at 5 min, 30 µM (CYP2J2 [1]; recombinant enzyme): 4%; activity at 5 min, 30 µM (CYP2J2 [2]; recombinant enzyme): 11.4% |
| Clc1ccc(COC(Cn2ccnc2)c2ccc(Cl)cc2Cl)c(Cl)c1 (stereo not drawn) [MICONAZOLE] | 10.1 | 3.4 | – | – |
| O=c1[nH]c2ccccc2n1CCCN1CCC(n2c(=O)[nH]c3cc(Cl)ccc32)CC1 [DOMPERIDONE] | 50.5 | 43.5 | – | – |
| Cc1c(OCC(F)(F)F)ccnc1C[S+]([O-])c1nc2ccccc2[nH]1 (stereo not drawn) [LANSOPRAZOLE] | 71.1 | 0.7 | 5.75 | IC50 (Cytochrome P450 2D6): 2.9 µM; IC50 (Cytochrome P450 2C9): 19.2 µM; IC50 (Cytochrome P450 2C19): 13.4 µM; IC50 (Cytochrome P450 1A2): 6.46 µM |
| CC(=O)N1CCN(c2ccc(OCC3COC(Cn4ccnc4)(c4ccc(Cl)cc4Cl)O3)cc2)CC1 (stereo not drawn) [KETOCONAZOLE] | 5.4 | 5.8 | – | – |
| O=C(CCCN1CCC(O)(c2ccc(Cl)cc2)CC1)c1ccc(F)cc1 [HALOPERIDOL] | 14.7 | 15.6 | – | – |
| O[C@@H](c1cc(C(F)(F)F)nc2c(C(F)(F)F)cccc12)[C@H]1CCCCN1 (relative stereo) [(S,R)-MEFLOQUINE] | 44.6 | 22.4 | > 30 | – |
| CN(C)CCC=C1c2ccccc2C=Cc2ccccc21 [CYCLOBENZAPRINE] | – | – | – | activity at 5 min, 30 µM (CYP2J2 [1]; recombinant enzyme): 65.9%; activity at 5 min, 30 µM (CYP2J2 [2]; recombinant enzyme): 48.9% |
| CNCCC(Oc1ccc(C(F)(F)F)cc1)c1ccccc1 (stereo not drawn) [FLUOXETINE] | – | – | – | activity at 5 min, 30 µM (CYP2J2 [1]; recombinant enzyme): 87%; activity at 5 min, 30 µM (CYP2J2 [2]; recombinant enzyme): 44.3% |
| CCC(=O)C(CC(C)N(C)C)(c1ccccc1)c1ccccc1 (stereo not drawn) [METHADONE] | 123 | 43 | – | – |

| Compound | activity at 5 min, 30 µM (CYP2J2 [1]; [6]) [%] | activity at 5 min, 30 µM (CYP2J2 [2]; [7]) [%] | IC50 (Cytochrome P450 2C8) [µM] | further results |
| --- | --- | --- | --- | --- |
| CC/C(=C(\c1ccccc1)c1ccc(OCCN(C)C)cc1)c1ccccc1 [TAMOXIFEN] | 9.1 | 11.5 | 14.3 | – |
| CCOC(=O)[C@H](CCc1ccccc1)N[C@@H](C)C(=O)N1Cc2ccccc2C[C@H]1C(=O)O | 64.1 | 51.4 | – | – |
| Fc1ccc([C@@H]2CCNC[C@H]2COc2ccc3c(c2)OCO3)cc1 [PAROXETINE HYDROCHLORIDE] | 39 | 31.6 | > 30 | IC50 (Cytochrome P450 2C9): > 30 µM; IC50 (Cytochrome P450 1A2): 5.33 µM |
| O=c1c(O)c(-c2ccc(O)c(O)c2)oc2cc(O)cc(O)c12 [QUERCETIN] | 44.7 | 29.8 | – | IC50 (Cytochrome P450 2D6): 18.8 µM |
| Clc1ccccc1C(c1ccccc1)(c1ccccc1)n1ccnc1 [CLOTRIMAZOLE] | 5.6 | 14.1 | – | IC50 (Cytochrome P450 2D6): 0.883 µM; IC50 (Cytochrome P450 2C9): 0.136 µM; IC50 (Cytochrome P450 2C19): 7.41 µM |
| COc1ccc(CCN(C)CCCC(C#N)(c2ccc(OC)c(OC)c2)C(C)C)cc1OC (stereo not drawn) | 69.1 | 1.3 | – | IC50 (Cytochrome P450 1A2): > 30 µM |
| CC[C@H](C)C(=O)O[C@H]1C[C@@H](C)C=C2C=C[C@H](C)[C@H](CC[C@@H]3C[C@@H](O)CC(=O)O3)[C@H]21 [LOVASTATIN] | 13.6 | 37.7 | – | – |
| Cc1ccccc1C(OCCN(C)C)c1ccccc1 (stereo not drawn) [ORPHENADRINE] | 102 | 1.2 | > 30 | IC50 (Cytochrome P450 2C9): > 30 µM; IC50 (Cytochrome P450 2C19): 24.2 µM; IC50 (Cytochrome P450 1A2): > 30 µM |
| CCN(CC)CCOc1ccc(C(=C(Cl)c2ccccc2)c2ccccc2)cc1 [CLOMIPHENE] | 109 | 44.2 | – | – |
| CCN(CC)CCOc1c(I)cc(C(=O)c2c(CCCCO)oc3ccccc23)cc1I | – | – | – | Drug metabolism (Cytochrome P450 2J2 [3]): metabolite_detected; Retention_time [4]: 12.7 min; Drug metabolism (Cytochrome P450 2J2 [5]): metabolite_detected |
| COC(=O)C1=C(C)NC(C)=C(C(=O)OCCN(C)Cc2ccccc2)C1c1cccc([N+](=O)[O-])c1 (stereo not drawn) [NICARDIPINE] | – | – | – | activity at 5 min, 30 µM (CYP2J2 [1]; recombinant enzyme): 5.8%; activity at 5 min, 30 µM (CYP2J2 [2]; recombinant enzyme): 8.9% |
| CCN(CC)Cc1cc(Nc2ccnc3cc(Cl)ccc23)ccc1O [AMODIAQUINE] | 7.7 | 22.5 | – | – |
| COc1ccc2[nH]c([S+]([O-])Cc3ncc(C)c(OC)c3C)nc2c1 (stereo not drawn) [OMEPRAZOLE] | 70.5 | 46.1 | – | – |
| CCCSc1ccc2nc(NC(=O)OC)[nH]c2c1 [ALBENDAZOLE] | – | – | > 30 | IC50 (Cytochrome P450 2D6): > 30 µM; IC50 (Cytochrome P450 2C9): > 30 µM; IC50 (Cytochrome P450 2C19): > 30 µM; IC50 (Cytochrome P450 1A2): > 30 µM |
| CC(C)COCC(CN(Cc1ccccc1)c1ccccc1)N1CCCC1 (stereo not drawn) [BEPRIDIL] | – | – | > 30 | IC50 (Cytochrome P450 2D6): > 30 µM; IC50 (Cytochrome P450 1A2): > 30 µM |
| CNCCC=C1c2ccccc2CCc2ccccc21 [NORTRIPTYLINE] | – | – | – | activity at 5 min, 30 µM (CYP2J2 [1]; recombinant enzyme): 70.1%; activity at 5 min, 30 µM (CYP2J2 [2]; recombinant enzyme): 45.3% |
